From ChEMBL document CHEMBL4229340, “Attaching NorA efflux pump inhibitors to methylene blue enhances antimicrobial photodynamic inactivation of Escherichia coli and Acinetobacter baumannii in vitro and in vivo” (Bioorg Med Chem Lett, 2018) come the findings set out here.

Data set [1] concerns Acinetobacter baumannii. Description: Photodynamic antibacterial activity against wild type Acinetobacter baumannii AB007 assessed as bacterial killing at 20 uM incubated for 30 mins followed by 6 J/cm'2 irradiation with red light relative to control. It is filed as functional. Put shortly:
(§1)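 A. baumannii AB007 was exposed to compound at 1-20 μM, with or without red-light illumination, alongside dark controls. Survival fraction came from CFU counts. Mean ± SEM from three independent experiments.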

Data set [2] deals with Acinetobacter baumannii. Description: Dark toxicity against wild type Acinetobacter baumannii AB007 assessed as reduction in bacterial load at 1 to 20 uM incubated for 30 mins. The conditions noted are these: in vitro, 0.5 h. It is filed as organism-based. Put shortly:
as §1

Data set [3] deals with Escherichia coli. The data set can be described thus: Dark toxicity against wild type Escherichia coli K-12 assessed as reduction in bacterial load at 1 to 20 uM incubated for 30 mins. It is filed as organism-based. The conditions noted are these: in vitro, 0.5 h. The gist of the method: (§2)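 E. coli K-12 and isogenic TolC knockout JW5503-1 were exposed to compound at 1-20 μM, then illuminated with 652 nm red light at 100 mW/cm2 to 6 J/cm2, or kept dark. Serially diluted aliquots were plated for CFU and survival fraction determined. Mean ± SEM from three independent experiments.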

Data set [4] deals with Escherichia coli. The data set can be described thus: Photodynamic antibacterial activity against wild type Escherichia coli K-12 assessed as bacterial killing at 20 uM incubated for 30 mins followed by 6 J/cm'2 irradiation with red light relative to control. It is filed as functional. The gist of the method:
as §2

Data set [5] deals with Escherichia coli. The data set can be described thus: Dark toxicity against TolC deficient Escherichia coli JW5503-1 assessed as reduction in bacterial load at 1 to 20 uM incubated for 30 mins. Format: organism-based. The conditions noted are these: in vitro, 0.5 h. The gist of the method: as §2
The subject of data set [6] is Escherichia coli. Description: Photodynamic antibacterial activity against TolC deficient Escherichia coli JW5503-1 assessed as bacterial killing at 20 uM incubated for 30 mins followed by 6 J/cm'2 irradiation with red light relative to control. It is filed as functional. Put shortly:
as §2

For data set [7], the system named is Acinetobacter baumannii. The data set can be described thus: Photodynamic antibacterial activity against Acinetobacter baumannii AB Iraqi 007 infected in BALB/c mouse needle back-scratch wound abrasion infection model assessed as reduction in bacterial load in shaved dorsal surfaces of mouse after 15 mins followed by 36 J/cm'2 irradiation with red light over 20 mins by bioluminescence imaging method. Format: functional. More on the design: scale not given: the % may be the effect or the level left. The gist of the method: (§3)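 Bioluminescent A. baumannii inoculated into needle-scratch wounds on shaved mouse backs. Sites got 40 μL of a 250 μM stock of compound, then 652 nm red light at 0, 12, 36, 84, 108 and 120 J/cm2, or were kept dark (dark controls). Normalized wound RLU (mean ± SEM, 4-6 mice/group) was imaged during illumination, then daily for 14 days.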

Data set [8] relates to Acinetobacter baumannii. Description: Dark toxicity against Acinetobacter baumannii AB Iraqi 007 infected in BALB/c mouse needle back-scratch wound abrasion infection model assessed as bacterial load in shaved dorsal surfaces of mouse after 15 mins measured after 1 day by bioluminescence imaging method. Format: organism-based. The conditions noted are these: in vivo. The gist of the method:
as §3

Data set [9] concerns Acinetobacter baumannii. Description: Dark toxicity against Acinetobacter baumannii AB Iraqi 007 infected in BALB/c mouse needle back-scratch wound abrasion infection model assessed as reduction in bacterial load in shaved dorsal surfaces of mouse after 15 mins measured after 12 days by bioluminescence imaging method. Format: organism-based. The conditions noted are these: in vivo. The gist of the method:
as §3

The subject of data set [10] is Acinetobacter baumannii. The data set can be described thus: Dark toxicity against Acinetobacter baumannii AB Iraqi 007 infected in BALB/c mouse needle back-scratch wound abrasion infection model assessed as reduction in bacterial load in shaved dorsal surfaces of mouse measured after 15 mins by bioluminescence imaging method. Format: organism-based. More on the design: scale not given: the % may be the effect or the level left. The conditions noted are these: in vivo, 0.25 h. The gist of the method: as §3

The subject of data set [11] is Escherichia coli. Description: Photodynamic antibacterial activity against TolC deficient Escherichia coli JW5503-1 assessed as bacterial killing at 10 uM incubated for 30 mins followed by 6 J/cm'2 irradiation with red light relative to control. Format: functional. Put shortly:
as §2

The test system of data set [12] is Escherichia coli. The data set can be described thus: Photodynamic antibacterial activity against wild type Escherichia coli K-12 assessed as bacterial killing at 10 uM incubated for 30 mins followed by 6 J/cm'2 irradiation with red light relative to control. Format: functional. The gist of the method: as §2
Data set [13] has as its system Acinetobacter baumannii. Description: Photodynamic antibacterial activity against Acinetobacter baumannii AB Iraqi 007 infected in BALB/c mouse needle back-scratch wound abrasion infection model assessed as reduction in bacterial load in shaved dorsal surfaces of mouse after 15 mins followed by up to 120 J/cm'2 irradiation with red light over 20 mins measured up to 6 days by bioluminescence imaging method. It is filed as functional, organism-based. The gist of the method:
as §3

The subject of data set [14] is Acinetobacter baumannii. Description: Photodynamic antibacterial activity against Acinetobacter baumannii AB Iraqi 007 infected in BALB/c mouse needle back-scratch wound abrasion infection model assessed as reduction in bacterial load in shaved dorsal surfaces of mouse after 15 mins followed by 84 J/cm'2 irradiation with red light over 20 mins by bioluminescence imaging method. It is filed as functional, organism-based. The gist of the method: as §3

Data set [15] relates to Escherichia coli. The data set can be described thus: Photodynamic antibacterial activity against enteropathogenic Escherichia coli WS2572 infected in BALB/c mouse full-thickness third-degree burn infection model assessed as reduction in bacterial load in shaved dorsal surfaces of mouse after 15 mins followed by up to 120 J/cm'2 irradiation with red light over 20 mins measured after 10 days by bioluminescence imaging method. It is filed as functional, organism-based. The gist of the method: (§4)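 Mouse full-thickness third-degree burn on the shaved back, inoculated with bioluminescent EPEC WS2572. Wounds got 40 μL of 250 μM stock compound, then 652 nm red light at 0, 12, 36, 84, 108 and 120 J/cm2 or no light. Normalized wound RLU (mean ± SEM, 4-6 mice/group) was imaged during illumination and daily for 14 days after.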

The subject of data set [16] is Escherichia coli. The data set can be described thus: Photodynamic antibacterial activity against enteropathogenic Escherichia coli WS2572 infected in BALB/c mouse full-thickness third-degree burn infection model assessed as reduction in bacterial load in shaved dorsal surfaces of mouse after 15 mins followed by 84 J/cm'2 irradiation with red light over 20 mins by bioluminescence imaging method. Format: functional, organism-based. The gist of the method:
as §4

Data set [17] relates to Escherichia coli. Description: Photodynamic antibacterial activity against enteropathogenic Escherichia coli WS2572 infected in BALB/c mouse full-thickness third-degree burn infection model assessed as reduction in bacterial load in shaved dorsal surfaces of mouse after 15 mins followed by 36 J/cm'2 irradiation with red light over 20 mins by bioluminescence imaging method. It is filed as functional. More on the design: scale not given: the % may be the effect or the level left. The gist of the method: as §4

Data set [18] concerns Escherichia coli. Description: Dark toxicity against enteropathogenic Escherichia coli WS2572 infected in BALB/c mouse full-thickness third-degree burn infection model assessed as reduction in bacterial load in shaved dorsal surfaces of mouse measured after 15 mins by bioluminescence imaging method. It is filed as organism-based. More on the design: scale not given: the % may be the effect or the level left. The conditions noted are these: in vivo, 0.25 h. Put shortly:
as §4

Data set [19] deals with Escherichia coli. Description: Dark toxicity against enteropathogenic Escherichia coli WS2572 infected in BALB/c mouse full-thickness third-degree burn infection model assessed as reduction in bacterial load in shaved dorsal surfaces of mouse after 15 mins measured after 1 day by bioluminescence imaging method. It is filed as organism-based. The conditions noted are these: in vivo. Put shortly:
as §4

Data set [20] concerns Acinetobacter baumannii. The data set can be described thus: Photodynamic antibacterial activity against Acinetobacter baumannii AB Iraqi 007 infected in BALB/c mouse needle back-scratch wound abrasion infection model assessed as reduction in bacterial load in shaved dorsal surfaces of mouse after 15 mins followed by up to 120 J/cm'2 irradiation with red light over 20 mins measured after 1 day by bioluminescence imaging method. Format: functional. More on the design: scale not given: the % may be the effect or the level left. Put shortly:
as §3

Data set [21] concerns Escherichia coli. Description: Photodynamic antibacterial activity against enteropathogenic Escherichia coli WS2572 infected in BALB/c mouse full-thickness third-degree burn infection model assessed as reduction in bacterial load in shaved dorsal surfaces of mouse after 15 mins followed by up to 120 J/cm'2 irradiation with red light over 20 mins by bioluminescence imaging method. It is filed as functional. On the set-up: scale not given: the % may be the effect or the level left. The gist of the method: as §4

The subject of data set [22] is Escherichia coli. Description: Photodynamic antibacterial activity against enteropathogenic Escherichia coli WS2572 infected in BALB/c mouse full-thickness third-degree burn infection model assessed as reduction in bacterial load in shaved dorsal surfaces of mouse after 15 mins followed by up to 120 J/cm'2 irradiation with red light over 20 mins measured after 1 day by bioluminescence imaging method. It is filed as functional, organism-based. The gist of the method:
as §4

The test system of data set [23] is Acinetobacter baumannii. Description: Photodynamic antibacterial activity against Acinetobacter baumannii AB Iraqi 007 infected in BALB/c mouse needle back-scratch wound abrasion infection model assessed as reduction in bacterial load in shaved dorsal surfaces of mouse after 15 mins followed by up to 120 J/cm'2 irradiation with red light over 20 mins measured after 10 days by bioluminescence imaging method. It is filed as functional, organism-based. The gist of the method:
as §3

Data set [24] concerns Escherichia coli. Description: Photodynamic antibacterial activity against enteropathogenic Escherichia coli WS2572 infected in BALB/c mouse full-thickness third-degree burn infection model assessed as reduction in bacterial load in shaved dorsal surfaces of mouse after 15 mins followed by up to 120 J/cm'2 irradiation with red light over 20 mins measured after 12 days by bioluminescence imaging method. It is filed as functional, organism-based. The gist of the method: as §4

Data set [25] relates to Acinetobacter baumannii. The data set can be described thus: Photodynamic antibacterial activity against Acinetobacter baumannii AB Iraqi 007 infected in BALB/c mouse needle back-scratch wound abrasion infection model assessed as reduction in bacterial load in shaved dorsal surfaces of mouse after 15 mins followed by 108 J/cm'2 irradiation with red light over 20 mins by bioluminescence imaging method. Format: functional, organism-based. The gist of the method:
as §3

Structures are written as SMILES. Active and inactive are the calls of the source. The rule behind the calls is not given here. Where only a bound is given, the exact number is not on record here.

Consider `CN(CCCOc1ccccc1NC(=O)Nc1ccc2ccccc2c1)CCN(C)c1ccc2nc3ccc(N(C)C)cc3[s+]c2c1.[Cl-]`, for which the LCK in the data set with Acinetobacter baumannii [1] is 4; in the data set on Escherichia coli [4] it was 3; in the data set with Escherichia coli [6], 4.5. Further, the Activity result with Acinetobacter baumannii [2], in the data set with Escherichia coli [3] and with Escherichia coli [5] was “Non-Toxic” each time.

On to `CN(CCN(C)c1ccc2nc3ccc(N(C)C)cc3[s+]c2c1)Cc1ccc(-c2cc3cc([N+](=O)[O-])ccc3[nH]2)cc1.[Cl-]`, for which the outcome with Acinetobacter baumannii [1], with Acinetobacter baumannii [13] and with Acinetobacter baumannii [14] was Active. Also, the Activity entry is listed as “Non-Toxic” with Acinetobacter baumannii [2]; “Non-Toxic” in the data set with Escherichia coli [3]; 95% with Acinetobacter baumannii [7]; more than 50% in the data set with Acinetobacter baumannii [8]; “Toxic” in the data set on Acinetobacter baumannii [9]; less than 25% in the data set with Acinetobacter baumannii [10]. In the data set on Escherichia coli [5], the Activity result is “Non-Toxic”. In addition, the LCK in the data set on Escherichia coli [4] was determined as 4; in the data set with Escherichia coli [11], 2; with Escherichia coli [6] it was 7; in the data set on Escherichia coli [12], 2.

Regarding `CN(CCN(C)c1ccc2nc3ccc(N(C)C)cc3[s+]c2c1)C(=O)c1ccc(-c2cc3cc([N+](=O)[O-])ccc3[nH]2)cc1.[Cl-]`, the LCK with Acinetobacter baumannii [1] was 4; in the data set on Escherichia coli [4], 6; in the data set on Escherichia coli [11] it was 6; with Escherichia coli [12], 4. Also, the Activity entry was “Non-Toxic” in the data set on Acinetobacter baumannii [2]; “Non-Toxic” in the data set with Escherichia coli [3]; “Non-Toxic” with Escherichia coli [5]; 80% with Escherichia coli [17]; 40% in the data set on Escherichia coli [18]. In addition, the result in the data set on Escherichia coli [15], in the data set with Escherichia coli [6] and in the data set with Escherichia coli [16] was Active.

With `CN(C)c1ccc2nc3ccc(N(C)C)cc3[s+]c2c1.[Cl-]` [METHYLENE BLUE ANHYDROUS], the Activity entry in the data set on Acinetobacter baumannii [2] is reported as “Non-Toxic”; with Escherichia coli [3], “Non-Toxic”; with Acinetobacter baumannii [7], 50%; in the data set on Acinetobacter baumannii [8], more than 50%; in the data set with Escherichia coli [19], “Not Active”; in the data set on Acinetobacter baumannii [9], “Toxic”. The Activity in the data set on Acinetobacter baumannii [10] was less than 25%; in the data set with Escherichia coli [5] it was “Non-Toxic”; in the data set with Acinetobacter baumannii [20], more than 50%; in the data set on Escherichia coli [21] it was 90%; with Escherichia coli [18], 25%. Further, the values for the LCK in the data set on Escherichia coli [4], in the data set with Escherichia coli [6] and with Escherichia coli [12] were 2.5, 3.5 and 2, respectively.

Take `CN(C)c1ccc2nc3ccc(=[N+](C)C)cc-3sc2c1`: the outcome with Acinetobacter baumannii [1], in the data set on Acinetobacter baumannii [23], in the data set with Escherichia coli [11], in the data set on Escherichia coli [24] and in the data set with Acinetobacter baumannii [25] was Active. In addition, the outcome with Escherichia coli [22] was inactive.
